The source made the active and inactive calls. The rule behind the calls is not given here.
How the values were obtained:
[1] = test system: U-937; experiment: Growth inhibition of human U937 cells assessed as [3H]5-methyl thymidine incorporation after 48 hrs by liquid scintillation counting; assay type: functional, cell-based
Outline: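 Exponentially growing U-937 cells (10⁴ per well in RPMI 1640) exposed to coumarins up to 2.0 mM or 0.0001% (v/v) DMSO for 48 h. 0.5 µCi [³H]5-methyl thymidine added 12 h before the end. Cells harvested, incorporation read by liquid scintillation counting as % of DMSO control. IC50 from sigmoidal dose-response fit; quadruplicate, at least four independent experiments.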

[2] = test system: U-937; experiment: Cytotoxicity against human U937 cells after 48 hrs by trypan blue assay; assay type: functional; conditions: U-937, 48 h
Outline: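 U-937 cells in exponential growth seeded at 10⁵ cells/mL RPMI 1640, exposed to coumarin 0.15 µM to 2.0 mM or 0.0001% (v/v) DMSO vehicle for 48 h at 5% CO₂. Viable cells counted by trypan blue exclusion (0.4%, 5 min) in a hemocytometer. CC50 from sigmoidal dose-response fit; quadruplicate, at least four independent experiments.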

[3] = test system: U-937; experiment: Induction of human U937 cell differentiation assessed as burst oxidative capacity at 25 uM after 72 hrs by NBT reduction assay relative to control; assay type: functional, cell-based
Outline: (§1)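 NBT reduction: U-937 cells (2 × 10⁵/mL) treated 72 h with 25 or 50 µM compound, 1 µM ATRA (positive control) or 0.0001% (v/v) DMSO. Washed, then incubated in RPMI containing 1 mg/mL NBT and 1 µg/mL PMA for 30 min at 37 °C. Formazan dissolved in DMSO, A570 read relative to DMSO control (=1); n = 3.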

[4] = test system: U-937; experiment: Induction of human U937 cell differentiation assessed as expression of CD11b levels at 50 uM after 72 hrs relative to control; assay type: functional, cell-based
Outline: (§2)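 U-937 cells (2 × 10⁵/mL) treated 72 h with 25 or 50 µM compound, 400 µM dbcAMP (positive control) or 0.0001% (v/v) DMSO. Washed in PBS, stained with saturating PE anti-CD11b or isotype control, 4 °C, 30 min. Analysed by flow cytometry, ≥5000 events; CD11b relative to DMSO control (=1); n = 3.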

[5] = test system: U-937; experiment: Induction of human U937 cell differentiation assessed as expression of CD88 receptor at 5 uM after 2 days; assay type: functional, cell-based
Outline: (§3)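 CD88 read-out as C5a-evoked Ca²⁺ release: U-937 cells (1 × 10⁶/mL) treated 48 h with 5, 25 or 50 µM compound, 400 µM dbcAMP or 0.0001% DMSO. Loaded with 2 µM Fura 2-AM in BSS pH 7.5, 30 min, 37 °C, then 2 × 10⁶ cells/mL. F340/F380 (emission 505 nm) recorded for 8 min at 37 °C with rhC5a or ATP injection. Calibrated with Triton X-100/EGTA; ≥3 experiments.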

[6] = test system: U-937; experiment: Growth inhibition of human U937 cells assessed as proliferation at 50 uM after 72 hrs; assay type: functional; conditions: U-937, 72 h, read-out: Activity
Outline: (§4)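 U-937 cells seeded at 10⁵ cells/mL and treated with 25 or 50 µM compound, 400 µM dbcAMP (positive control) or 0.0001% (v/v) DMSO for up to 72 h (sampled at 24, 48, 72 h). Cell number counted on a Coulter Z-1, with density kept ≤1 × 10⁶ cells/mL. Expressed as % of DMSO control; n = 3.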

[7] = test system: U-937; experiment: Growth inhibition of human U937 cells assessed as cell proliferation after 72 hrs; assay type: functional, cell-based; conditions: TDE = time-dependent effect; outline: as §4
[8] = test system: U-937; experiment: Induction of human U937 cell differentiation assessed as increase in rhC5a-stimulated intracellular calcium at 50 uM after 2 days; assay type: functional, cell-based; outline: as §3
[9] = test system: U-937; experiment: Induction of human U937 cell differentiation assessed as expression of CD88 receptor at 50 uM after 2 days; assay type: functional, cell-based; outline: as §3
[10] = test system: U-937; experiment: Induction of human U937 cell differentiation assessed as expression of CD11b levels at 25 uM after 72 hrs relative to control; assay type: functional, cell-based; outline: as §2
[11] = test system: U-937; experiment: Induction of human U937 cell differentiation assessed as increase in rhC5a-stimulated intracellular calcium at 25 uM after 2 days; assay type: functional, cell-based; outline: as §3
[12] = test system: U-937; experiment: Induction of human U937 cell differentiation assessed as expression of CD88 receptor at 25 uM after 2 days; assay type: functional, cell-based; outline: as §3
[13] = test system: U-937; experiment: Induction of human U937 cell differentiation assessed as burst oxidative capacity at 50 uM after 72 hrs by NBT reduction assay relative to control; assay type: functional, cell-based; outline: as §1

| IC50 [1] [µM] | SMILES | CC50 [2] [µM] | also measured |
| --- | --- | --- | --- |
| 3.5 | CC(C)=CCOc1c2c(cc3oc(=O)ccc13)OCO2 | 266 |  |
| 177 | COc1cc(OC)c2ccc(=O)oc2c1OCC=C(C)C [ARTANIN] | 535 |  |
| > 400 | COc1c2c(cc3ccc(=O)oc13)OCO2 | > 2000 |  |
| > 400 | COc1cc(OC)c2ccc(=O)oc2c1OC | > 2000 |  |
| 227 | CC(C)(Cl)C(O)COc1c2c(cc3oc(=O)ccc13)OCO2 (configuration not stated) | 567 |  |
| > 400 | COc1cc2ccc(=O)oc2cc1OCC=C(C)C [PRENYLETIN 6-METHYL ETHER] | 799 |  |
| 182 | COc1cc2oc(=O)ccc2c(OC)c1OC [5,6,7-TRIMETHOXYCOUMARIN] | 790 |  |
| 2.2 | COc1c2c(cc3oc(=O)ccc13)OCO2 | 252 |  |
| 192 | CC(C)(O)C(O)COc1c2c(cc3oc(=O)ccc13)OCO2 (configuration not stated) | 420 | Activity [3]: Active; Activity [4]: inactive; Activity [5]: inactive; growth at 50 µM [6]: 38%; growth inhibition (GI) [7]: tde; Activity [8]: Active; Activity [9]: Active |
| > 400 | O=c1ccc2ccccc2o1 [COUMARIN] | > 2000 |  |
| > 400 | O=c1ccc2c(Br)c3c(cc2o1)OCO3 | > 2000 |  |
| > 400 | COc1cc(OC)c2ccc(=O)oc2c1O [LEPTODACTYLONE] | > 2000 |  |
| > 400 | CC(C)=CCOc1cc2oc(=O)ccc2cc1O [PRENYLETIN] | 820 |  |
| > 400 | O=c1ccc2ccc3c(c2o1)OCO3 | > 2000 |  |
| 25.3 | COC(C)(C)C(O)COc1c2c(cc3oc(=O)ccc13)OCO2 (configuration not stated) | 365 | Activity [3]: Active; Activity [10]: inactive; Activity [4]: inactive; Activity [5]: inactive; Activity [11]: Active; Activity [12]: Agonist; growth at 50 µM [6]: 62.5%; growth inhibition (GI) [7]: tde; Activity [13]: Active; Activity [8]: Active; Activity [9]: Active |
| > 400 | COc1c2c(c(OC)c3oc(=O)ccc13)OCO2 | > 2000 |  |
| > 400 | CC1(C)OC1COc1c2c(cc3oc(=O)ccc13)OCO2 (configuration not stated) | 899 |  |
| > 400 | C=C(C)C(O)COc1cc2oc(=O)ccc2cc1OC (configuration not stated) | 704 |  |
| > 400 | COc1cc2oc(=O)ccc2c(OC)c1O [FRAXINOL] | > 2000 |  |
| > 400 | O=c1ccc2c(F)c3c(cc2o1)OCO3 | > 2000 |  |
| > 400 | O=c1ccc2cc3c(cc2o1)OCO3 [AYAPIN] | > 2000 |  |
| 255 | O=c1ccc2c(O)c3c(cc2o1)OCO3 | > 2000 |  |
